Measurements from ChEMBL document CHEMBL4699667, “Discovery of the Potent, Selective, Orally Available CXCR7 Antagonist ACT-1004-1239” (J Med Chem, 2020).
Values after ≈ are worked out from the molar mass of the structure shown.

Tests used:
[1] = physchem; conditions: octanol/water, pH 7.4
[2] = physchem
[3] = Solubility in FaSSIF-V1 medium; type: physicochemical
[4] = Solubility in FeSSIF-V1 medium; type: physicochemical
[5] = Aqueous solubility at pH 7; type: physicochemical
[6] = Drug level in plasma of DBA/1 mouse at 1 to 100 mg/kg, po administered as single dose measured after 0.5 to 24 hrs; type: ADME, organism-based; conditions: in vivo, dose 1-100 mg/kg, time 0.5-24 hrs
Procedure, shortened: (§1)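 Naive male DBA/1 mice received one oral dose within the 1–100 mg/kg range, alongside a vehicle group. Compound plasma concentration was measured at 0.5, 6 or 24 h post-dose, with n = 3–5 per dose group. Values are mean + SEM, and the limit of quantification was 1.52 ng/mL.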

[7] = Tmax in DBA/1 mouse at 1 to 100 mg/kg, po administered as single dose measured after 0.5 to 24 hrs; type: ADME, organism-based; conditions: in vivo, dose 1-100 mg/kg, time 0.5-24 hrs
Procedure, shortened: as §1

[8] = Cmax in DBA/1 mouse plasma at 1 mg/kg, po administered as single dose measured after 0.5 hrs; type: ADME, organism-based; design: route oral, time 0.5 hrs, dose 1 mg/kg
Procedure, shortened: as §1

[9] = Cmax in DBA/1 mouse plasma at 100 mg/kg, po administered as single dose measured after 0.5 hrs; type: ADME, organism-based; design: route oral, dose 100 mg/kg, time 0.5 hrs
Procedure, shortened: as §1

[10] = Plasma concentration in DBA/1 mouse plasma at 30 mg/kg, po administered as single dose measured after 24 hrs; type: ADME, organism-based
Procedure, shortened: as §1

[11] = Plasma concentration in DBA/1 mouse plasma at 100 mg/kg, po administered as single dose measured after 24 hrs; type: ADME, organism-based
Procedure, shortened: as §1

[12] = AUC (0 to last) in Wistar rat at 10 mg/kg, po after 24 hrs by LC-MS-MS analysis; type: ADME, organism-based; design: route oral, dose 10 mg/kg, time 24 hrs; conditions: in vivo
Procedure, shortened: (§2)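 Rats received a single oral dose of 10 mg/kg (n = 3). Parameters are averages and Tmax is the median. Plasma was sampled at 8 h post-dose, among other times. Bioavailability is referenced to the 1 mg/kg iv dose (n = 2).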

[13] = AUC (0 to last) in beagle dog at 1 mg/kg, po after 24 hrs by LC-MS-MS analysis; type: ADME, organism-based, Canis lupus familiaris; design: route oral, time 24 hrs, dose 1 mg/kg; conditions: in vivo
Procedure, shortened: (§3)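 Dogs received a single oral dose of 1 mg/kg (n = 2). Parameters are averages and Tmax is the median. Plasma was sampled at 8 h post-dose, among other times. Bioavailability is referenced to the 1 mg/kg iv dose (n = 2).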

[14] = Cmax in Wistar rat at 10 mg/kg, po after 24 hrs by LC-MS-MS analysis; type: ADME, organism-based; design: route oral, time 24 hrs, dose 10 mg/kg; conditions: in vivo
Procedure, shortened: as §2

[15] = Cmax in beagle dog at 1 mg/kg, po after 24 hrs by LC-MS-MS analysis; type: ADME, organism-based, Canis lupus familiaris; design: route oral, dose 1 mg/kg, time 24 hrs; conditions: in vivo
Procedure, shortened: as §3

[16] = Tmax in Wistar rat at 10 mg/kg, po after 24 hrs by LC-MS-MS analysis; type: ADME, organism-based; conditions: in vivo
Procedure, shortened: as §2

[17] = Tmax in beagle dog at 1 mg/kg, po after 24 hrs by LC-MS-MS analysis; type: ADME, organism-based, Canis lupus familiaris; conditions: in vivo
Procedure, shortened: as §3

[18] = Oral bioavailability in Wistar rat at 10 mg/kg after 24 hrs by LC-MS-MS analysis; type: ADME, organism-based; conditions: in vivo
Procedure, shortened: as §2

[19] = Oral bioavailability in beagle dog at 1 mg/kg after 24 hrs by LC-MS-MS analysis; type: ADME, organism-based, Canis lupus familiaris; conditions: in vivo
Procedure, shortened: as §3

[20] = AUC (0 to infinity) in Wistar rat at 1 mg/kg, iv after 24 hrs by LC-MS-MS analysis; type: ADME, organism-based; design: route intravenous, dose 1 mg/kg, time 24 hrs; conditions: in vivo
Procedure, shortened: (§4)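 Single intravenous dose of 1 mg/kg in rat and in dog, with n = 2 animals per species. Parameters are reported as averages. Blood clearance is plasma clearance corrected for blood/plasma partitioning and expressed as a fraction of liver blood flow.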

[21] = AUC (0 to infinity) in beagle dog at 1 mg/kg, iv after 24 hrs by LC-MS-MS analysis; type: ADME, organism-based, Canis lupus familiaris; design: route intravenous, dose 1 mg/kg, time 24 hrs; conditions: in vivo
Procedure, shortened: as §4

[22] = Volume of distribution at steady state in Wistar rat at 1 mg/kg, iv after 24 hrs by LC-MS-MS analysis; type: ADME, organism-based; conditions: in vivo, read-out: Vdss
Procedure, shortened: as §4

[23] = Volume of distribution at steady state in beagle dog at 1 mg/kg, iv after 24 hrs by LC-MS-MS analysis; type: ADME, organism-based, Canis lupus familiaris; conditions: in vivo, read-out: Vdss
Procedure, shortened: as §4

[24] = Plasma concentration in Wistar rat at 10 mg/kg, po after 8 hrs by LC-MS-MS analysis; type: ADME, organism-based
Procedure, shortened: as §2

[25] = Plasma concentration in beagle dog at 1 mg/kg, po after 8 hrs by LC-MS-MS analysis; type: ADME, organism-based, Canis lupus familiaris
Procedure, shortened: as §3

logD [1]	pKa [2]	SMILES	further results
2.9	7.4	O=C(N[C@H]1CCN(C2CCC2)C[C@@H]1C(=O)NC1(c2ncccn2)CC1)c1cc(-c2ccc(F)cc2F)on1	–
2.5	7.7	O=C(N[C@H]1CCN(CC2CC2)C[C@@H]1C(=O)NC1(c2ncccn2)CC1)c1cc(-c2ccc(F)cc2F)on1	solubility [3]: 513 µg/mL (≈ 982 µM); solubility [4]: > 880 µg/mL; solubility [5]: 374 µg/mL (≈ 716 µM); Drug uptake [6]: Dose-dependent effect; Tmax [7]: 30 min; Cmax [8]: 6 ng/mL; Cmax [9]: 4280 ng/mL; concentration at 24 h [10]: < 1.52 ng/mL; concentration at 24 h [11]: 14 ng/mL
2.4	6.1	O=C(N[C@H]1CCN(C2CC2)C[C@@H]1C(=O)NC1(c2ncccn2)CC1)c1cc(-c2ccc(F)cc2F)on1	–
> 3.8	–	O=C(N[C@H]1CCN(C2CCCCC2)C[C@@H]1C(=O)NC1(c2ccccn2)CC1)c1cc(-c2ccc(F)cc2F)on1	–
2.9	5.2	O=C(N[C@H]1CCN(C2CC(F)(F)C2)C[C@@H]1C(=O)NC1(c2ncccn2)CC1)c1cc(-c2ccc(F)cc2F)on1	–
2.9	–	O=C(N[C@H]1CCN(C2CCCCC2)C[C@@H]1C(=O)NC1(c2ncccn2)CC1)c1cc(-c2ccc(F)cc2F)on1	–
3.1	7.7	O=C(N[C@H]1CCN(CC2CCC2)C[C@@H]1C(=O)NC1(c2ncccn2)CC1)c1cc(-c2ccc(F)cc2F)on1	–

The next lines start with the compound.

SMILES	logD [1]	pKa [2]	further results
CN1CC[C@H](NC(=O)c2cc(-c3ccc(F)cc3F)on2)[C@@H](C(=O)NC2(c3ncccn3)CC2)C1	1.7	7.3	–
O=C(N[C@H]1CCN(CC2(F)CC2)C[C@@H]1C(=O)NC1(c2ncccn2)CC1)c1cc(-c2ccc(F)cc2F)on1	2.7	6.2	–
O=C(N[C@H]1CCN(CCCF)C[C@@H]1C(=O)NC1(c2ncccn2)CC1)c1cc(-c2ccc(F)cc2F)on1	2.2	6.8	–
O=C(NC1CCN(C2CCCCC2)CC1)c1noc(-c2ccc(F)cc2F)n1	1.6	–	–
C[C@@H](NC(=O)[C@H]1CN(C2CCCCC2)CC[C@@H]1NC(=O)c1cc(-c2ccc(F)cc2F)on1)c1ccccn1	3.9	–	solubility [3]: 38 µg/mL (≈ 70.7 µM); solubility [4]: > 910 µg/mL; solubility [5]: 4 µg/mL (≈ 7.44 µM)
COCCN1CC[C@H](NC(=O)c2cc(-c3ccc(F)cc3F)on2)[C@@H](C(=O)NC2(c3ncccn3)CC2)C1	1.9	6.7	–
CC(C)(NC(=O)[C@H]1CN(C2CCCCC2)CC[C@@H]1NC(=O)c1cc(-c2ccc(F)cc2F)on1)c1ccccn1	3.8	–	–
CCN1CC[C@H](NC(=O)c2cc(-c3ccc(F)cc3F)on2)[C@@H](C(=O)NC2(c3ncccn3)CC2)C1	1.8	7.6	–
O=C(N[C@H]1CCNC[C@@H]1C(=O)NC1(c2ncccn2)CC1)c1cc(-c2ccc(F)cc2F)on1	0.6	8.1	–
C[C@@H](NC(=O)[C@H]1CN(C2CCCCC2)CC[C@@H]1NC(=O)c1cc(-c2ccc(F)cc2F)on1)c1ccccc1	> 4.1	–	–
CC(C)N1CC[C@H](NC(=O)c2cc(-c3ccc(F)cc3F)on2)[C@@H](C(=O)NC2(c3ncccn3)CC2)C1	1.8	8	–
O=C(N[C@H]1CCN(C2CCCCC2)C[C@@H]1C(=O)NCc1ccccc1)c1cc(-c2ccc(F)cc2F)on1	> 4.1	–	–
CCCN1CC[C@H](NC(=O)c2cc(-c3ccc(F)cc3F)on2)[C@@H](C(=O)NC2(c3ncccn3)CC2)C1	2.5	7.6	–
O=C(NC1CCN(C2CCCCC2)CC1)c1cc(-c2ccc(F)cc2F)on1	–	–	solubility [3]: 144 µg/mL (≈ 370 µM); solubility [4]: 196 µg/mL (≈ 503 µM); solubility [5]: 15 µg/mL (≈ 38.5 µM)
Cl.O=C(N[C@H]1CCN(CC2CC2)C[C@@H]1C(=O)NC1(c2ncccn2)CC1)c1cc(-c2ccc(F)cc2F)on1	–	–	AUClast [12]: 827 ng·h/mL; AUClast [13]: 3620 ng·h/mL; Cmax [14]: 600 ng/mL; Cmax [15]: 314 ng/mL; Tmax [16]: 30 min; Tmax [17]: 90 min; bioavailability [18]: 35%; bioavailability [19]: 61%; AUC [20]: 238 ng·h/mL; AUC [21]: 5940 ng·h/mL; Vd [22]: 3.6 L/kg; Vd [23]: 1.6 L/kg; concentration at 8 h [24]: 18.3 ng/mL; concentration at 8 h [25]: 185 ng/mL
CC(=O)N1CC[C@H](NC(=O)c2cc(-c3ccc(F)cc3F)on2)[C@@H](C(=O)NC2(c3ncccn3)CC2)C1	1.6	< 2	–
CN(C)C(=O)[C@H]1CN(C2CCCCC2)CC[C@@H]1NC(=O)c1cc(-c2ccc(F)cc2F)on1 (racemic)	–	–	solubility [3]: 569 µg/mL (≈ 1240 µM); solubility [4]: 652 µg/mL (≈ 1420 µM); solubility [5]: 192 µg/mL (≈ 417 µM)
